Assay [1] in a line: Antitumor activity against mouse advanced Lewis lung carcinoma allografted in ip dosed BDF1 mouse assessed as increase in host lifespan administered as single dose on day 6 or 7 post-tumor implantation. Format: functional. In outline: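 Advanced Lewis lung model: about 40 mg fragments implanted sc by trocar into BDF1 mice, and mice with tumors of about 400 mg (day 6-7) selected. Tumor weight from calipers, w = ab²/2. Agent given as one ip dose in distilled water or physiological saline. Nontumor-bearing mice received matching doses as toxicity controls.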

A short description of assay [2]: Antitumor activity against mouse early Lewis lung carcinoma allografted in BDF1 mouse assessed as time delay in tumor growth at 113 mg/kg, ip administered as single dose on 1 or 2 days post-tumor implantation. In kind it is functional. Conditions: route intraperitoneal. In outline: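 Sc trocar implants of about 40 mg Lewis lung fragments in BDF1 mice. A single ip injection was given on day 1 or 2, in water or physiological saline, at ≤0.5 ml. Tumor size came from caliper length and width as w = ab²/2, measured at least twice weekly. Growth delay is the extra days taken to reach 1 g, compared with untreated controls.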

Assay [3] is described as follows: Antitumor activity against mouse early Lewis lung carcinoma allografted in BDF1 mouse assessed as increase in host life span at 50 mg/kg, ip administered as single dose on 1 or 2 days post-tumor implantation. Particulars: route intraperitoneal. Format: functional. The method in brief:
(§1)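 BDF1 mice (C57Blk/6 × DBA/2) implanted sc by trocar with ~40 mg Lewis lung tumor fragments from bacteriologically sterile donor tumors. Single ip dose on day 1 or 2, as a solution or suspension in water (CMC or gum acacia) or saline (HPC or Tween 80). Read-out is […]. Same-dose toxicity controls were run in nontumor-bearing mice.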

Assay [4] in a line: Antitumor activity against mouse early Lewis lung carcinoma allografted in BDF1 mouse assessed as increase in host life span at 113 mg/kg, ip administered as single dose on 1 or 2 days post-tumor implantation. Particulars: route intraperitoneal. In kind it is functional. The method in brief:
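Early disease: BDF1 mice carrying sc trocar implants of about 40 mg Lewis lung fragments. One ip dose given on day 1 or 2 after implant, in distilled water or saline, at ≤0.5 ml. Endpoints were % increase in life-span of dying animals and delay in days for the primary tumor to reach 1 g. Untreated controls served as reference.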

Assay [5] concerns Mus musculus. The assay can be described thus: Antitumor activity against mouse advanced Lewis lung carcinoma allografted in ip dosed BDF1 mouse assessed as complete regression of established tumor administered as single dose on day 6 or 7 post-tumor implantation. In kind it is functional, organism-based. The method in brief: (§2)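 BDF1 mice (C57Blk/6 × DBA/2) implanted sc by trocar with Lewis lung tumor fragments of about 40 mg, taken only from bacteriologically sterile donor tumors. Mice bearing tumors of about 400 mg (day 6-7) were selected. Each received a single ip dose on day 7, at or below the LD10 in normal mice. Groups were of 10 mice. Tumor weight was taken from calipers as w = ab²/2, measured at least twice weekly. Matched non-tumor mice served as toxicity controls.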

The nature of assay [6]: Antitumor activity against mouse early Lewis lung carcinoma allografted in ip dosed BDF1 mouse assessed as disease cure administered as single dose on 1 or 2 days post-tumor implantation measured for 80 days post-drug treatment. In kind it is functional. The method in brief: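 BDF1 mice implanted sc by trocar with ~40 mg Lewis lung fragments from sterile donor tumors. A single ip dose was given on day 1 or 2 after implant, in water or saline vehicle. Cures were scored in animals observed for at least 80 days after treatment. Drug-toxicity controls were matched non-tumor-bearing mice monitored for body weight and deaths.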

The nature of assay [7]: Ratio of ED50 for antitumor activity against mouse L1210 cells allografted in ip dosed mouse to LD10 for mouse.
The nature of assay [8]: Antitumor activity against mouse early Lewis lung carcinoma allografted in BDF1 mouse assessed as time delay in tumor growth at 50 mg/kg, ip administered as single dose on 1 or 2 days post-tumor implantation. In kind it is functional. Particulars: route intraperitoneal. In outline: (§3)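 BDF1 mice (C57Blk/6 × DBA/2) implanted sc by trocar with ~40 mg Lewis lung tumor fragments from bacteriologically sterile donors. A single ip dose was given on day 1 or 2, as a solution or suspension in water or saline with suspending agent, at ≤0.5 ml. Tumors were measured by caliper at least twice weekly, with weight = ab²/2. Delay was taken as the days for the tumor to reach 1 g.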

The nature of assay [9]: Antitumor activity against mouse early Lewis lung carcinoma allografted in BDF1 mouse assessed as increase in host life span at 48 mg/kg, ip administered as single dose on 1 or 2 days post-tumor implantation. Particulars: route intraperitoneal. Format: functional. The method in brief: as §1
The test system of assay [10] is Mus musculus. Nature of the assay: Antitumor activity against mouse advanced Lewis lung carcinoma allografted in BDF1 mouse assessed as complete regression of established tumor at 32 mg/kg, ip administered as single dose on 7th day post-tumor implantation. Format: functional, organism-based. Also on record: dose 32 mg/kg. The method in brief: (§4)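 BDF1 mice (C57Blk/6 × DBA/2) implanted sc by trocar with about 40 mg Lewis lung tumor fragments from bacteriologically sterile donors. Advanced-disease groups held tumors of about 400 mg by day 6-7, sized by caliper (w = ab²/2). Single ip injection on day 7, in water or saline vehicle, at or below the LD10 in normal mice. Tumors measured at least twice weekly.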

Assay [11] is described as follows: Antitumor activity against mouse advanced Lewis lung carcinoma allografted in BDF1 mouse assessed as increase in host life span at 21 mg/kg, ip administered as single dose on 7th day post-tumor implantation. Format: functional. Particulars: route intraperitoneal. In outline: as §4
Assay [12] in a line: Antitumor activity against mouse early Lewis lung carcinoma allografted in BDF1 mouse assessed as time delay in tumor growth at 48 mg/kg, ip administered as single dose on 1 or 2 days post-tumor implantation. Conditions: route intraperitoneal. In kind it is functional. In outline: as §3
Assay [13] in a line: Antitumor activity against mouse early Lewis lung carcinoma allografted in BDF1 mouse assessed as time delay in tumor growth at 21 mg/kg, ip administered as single dose on 1 or 2 days post-tumor implantation. In kind it is functional. Particulars: route intraperitoneal. The method in brief:
as §3

Assay [14] has as its system Mus musculus. The assay can be described thus: Antitumor activity against mouse advanced Lewis lung carcinoma allografted in ip dosed BDF1 mouse assessed as disease cure administered as single dose on day 6 or 7 post-tumor implantation. In kind it is functional, organism-based. The method in brief: as §2
Assay [15] concerns Mus musculus. Nature of the assay: Antitumor activity against mouse advanced Lewis lung carcinoma allografted in BDF1 mouse assessed as disease cure at 21 mg/kg, ip administered as single dose on 7th day post-tumor implantation measured for 80 days post-drug treatment. Format: functional, organism-based. Also on record: dose 21 mg/kg. The method in brief: as §2
The subject of assay [16] is Mus musculus. Nature of the assay: Antitumor activity against mouse advanced Lewis lung carcinoma allografted in BDF1 mouse assessed as disease cure at 32 mg/kg, ip administered as single dose on 7th day post-tumor implantation measured for 80 days post-drug treatment. Format: functional, organism-based. Also on record: dose 32 mg/kg. In outline: as §2
Assay [17] relates to Mus musculus. The assay can be described thus: Antitumor activity against mouse advanced Lewis lung carcinoma allografted in BDF1 mouse assessed as disease cure at 48 mg/kg, ip administered as single dose on 7th day post-tumor implantation measured for 80 days post-drug treatment. Format: functional, organism-based. On the set-up: dose 48 mg/kg. The method in brief: as §2

Assay [18] in a line: Antitumor activity against mouse advanced Lewis lung carcinoma allografted in BDF1 mouse assessed as increase in host life span at 48 mg/kg, ip administered as single dose on 7th day post-tumor implantation. Format: functional. Conditions: route intraperitoneal. In outline:
as §4

A short description of assay [19]: Antitumor activity against mouse early Lewis lung carcinoma allografted in BDF1 mouse assessed as increase in host life span at 21 mg/kg, ip administered as single dose on 1 or 2 days post-tumor implantation. Format: functional. Particulars: route intraperitoneal. In outline:
as §1

Assay [20] concerns Mus musculus. Nature of the assay: Antitumor activity against mouse advanced Lewis lung carcinoma allografted in BDF1 mouse assessed as complete regression of established tumor at 48 mg/kg, ip administered as single dose on 7th day post-tumor implantation. In kind it is functional, organism-based. Also on record: dose 48 mg/kg. In outline: as §2
Assay [21] can be described thus: Antitumor activity against mouse advanced Lewis lung carcinoma allografted in BDF1 mouse assessed as increase in host life span at 32 mg/kg, ip administered as single dose on 7th day post-tumor implantation. Format: functional. Conditions: route intraperitoneal. In outline:
as §4

The subject of assay [22] is Mus musculus. The assay can be described thus: Antitumor activity against mouse advanced Lewis lung carcinoma allografted in BDF1 mouse assessed as complete regression of established tumor at 21 mg/kg, ip administered as single dose on 7th day post-tumor implantation. Also on record: dose 21 mg/kg. Format: functional, organism-based. In outline: as §2
Assay [23] is described as follows: Antitumor activity against mouse early Lewis lung carcinoma allografted in BDF1 mouse assessed as time delay in tumor growth at 30 mg/kg, ip administered as single dose on 1 or 2 days post-tumor implantation. Format: functional. Conditions: route intraperitoneal. The method in brief: as §3
Assay [24] is described as follows: Antitumor activity against mouse early Lewis lung carcinoma allografted in BDF1 mouse assessed as increase in host life span at 30 mg/kg, ip administered as single dose on 1 or 2 days post-tumor implantation. Format: functional. Conditions: route intraperitoneal. The method in brief: as §1
Assay [25] can be described thus: Antitumor activity against mouse early Lewis lung carcinoma allografted in BDF1 mouse assessed as increase in host life span at 45 mg/kg, ip administered as single dose on 1 or 2 days post-tumor implantation. In kind it is functional. Conditions: route intraperitoneal. In outline:
as §1

The next assay concerns L1210. The assay can be described thus: Antitumor activity against mouse L1210 cells allografted in ip dosed mouse assessed as disease cure administered as single dose. Format: functional, organism-based.
The nature of assay [26]: Antitumor activity against mouse early Lewis lung carcinoma allografted in BDF1 mouse assessed as time delay in tumor growth at 45 mg/kg, ip administered as single dose on 1 or 2 days post-tumor implantation. Conditions: route intraperitoneal. Format: functional. The method in brief: as §3
Assay [27] is described as follows: Antitumor activity against mouse early Lewis lung carcinoma allografted in BDF1 mouse assessed as increase in host life span at 38 mg/kg, ip administered as single dose on 1 or 2 days post-tumor implantation. In kind it is functional. Particulars: route intraperitoneal. In outline:
as §1

Assay [28] can be described thus: Antitumor activity against mouse early Lewis lung carcinoma allografted in BDF1 mouse assessed as time delay in tumor growth at 38 mg/kg, ip administered as single dose on 1 or 2 days post-tumor implantation. Particulars: route intraperitoneal. In kind it is functional. In outline:
as §3

A short description of assay [29]: Antitumor activity against mouse early Lewis lung carcinoma allografted in BDF1 mouse assessed as time delay in tumor growth at 25 mg/kg, ip administered as single dose on 1 or 2 days post-tumor implantation. Format: functional. Particulars: route intraperitoneal. In outline:
as §3

Assay [30] in a line: Antitumor activity against mouse early Lewis lung carcinoma allografted in BDF1 mouse assessed as increase in host life span at 25 mg/kg, ip administered as single dose on 1 or 2 days post-tumor implantation. Conditions: route intraperitoneal. In kind it is functional. In outline: as §1

Structures are written as SMILES. Activity calls are given as the source filed them. No cut-off for these calls is given here.

Take `C[C@@H]1CCC[C@@H](NC(=O)N(CCCl)N=O)C1` (relative stereo): in [1], the increase in lifespan (ILS) was below 25%. Also, the figures for the Time in assay [2] and in assay [8] were 6.1 days and 4 days, respectively. Also, the increase in life span (ILS) at 50 mg/kg in [3] stood at 47%. In assay [4], the ILS at 113 mg/kg turned out to be 50%. For the same compound, the inhibition entry in the assay on Mus musculus [5] is “inactive”. For the same compound, the Activity in [6] was 10%. In addition, the Ratio in assay [7] was determined as 0.4.

As to `CC(=O)OC[C@H]1CC[C@H](NC(=O)N(CCF)N=O)CC1`, the increase in life span (ILS) in assay [1] is on record as above 25%. Moreover, the ILS at 48 mg/kg in [9] is 7%; in [18], 26%. Further, the inhibition entry in the assay with Mus musculus [10], in the assay on Mus musculus [5], in the assay with Mus musculus [20] and in the assay with Mus musculus [22] was “inactive” in each case. In addition, the increase in life span (ILS) at 21 mg/kg in assay [11] is 26%; in [19], 24%. The Time in assay [12] turned out to be 12 days; in [13] it was 1.3 days. Also, the outcome with Mus musculus [14], in the assay with Mus musculus [15], with Mus musculus [16] and with Mus musculus [17] was inactive. Further, in assay [21], the ILS at 32 mg/kg was determined as 13%.

Consider `O=NN(CCCl)C(=O)N[C@H]1CC[C@@H](O)CC1`, for which the ILS in assay [1] is below 25%. Also, the Time was 5.1 days in assay [23] and 18 days in assay [26]. In addition, the ILS at 30 mg/kg in [24] came out at 92%. Besides, the ILS at 45 mg/kg in assay [25] is 110%. Also, in the assay with L1210, the outcome was inactive. Also, the inhibition entry with Mus musculus [5] is “inactive”. Also, the Activity in [6] is 10%.

Consider `O=NN(CCCl)C(=O)N[C@H]1CC[C@@H](CC(=O)O)CC1`, for which, in assay [1], the increase in life span (ILS) is below 25%. For the same compound, the ILS at 38 mg/kg in assay [27] was 42%. In addition, the figures for the Time in assay [28] and in [29] were 9.2 days and 8.2 days, respectively. Moreover, the inhibition entry with Mus musculus [5] is “inactive”. In assay [6], the Activity is recorded as above 50%. The ILS at 25 mg/kg in [30] came out at 59%. In assay [7], the Ratio turned out to be 0.4.
